Target: Insulin receptor (Homo sapiens, UniProt P06213)
Experiment: Activation of human insulin receptor tyrosine kinase (IRTK)
Procedure, shortened: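 CHO cells stably transfected with human insulin receptor, plated 150 000 cells/well for 24 h, serum-starved 2 h, then exposed to compound 20 min at 37 °C. Lysate IR captured on anti-IR antibody wells (16 h, 4 °C), kinase reaction 40 min at 25 °C, radioactivity on phosphocellulose filters. Activity as % of maximal response to 100 nM insulin.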

Insulin receptor, sequence (P06213 28-758 limits assumed): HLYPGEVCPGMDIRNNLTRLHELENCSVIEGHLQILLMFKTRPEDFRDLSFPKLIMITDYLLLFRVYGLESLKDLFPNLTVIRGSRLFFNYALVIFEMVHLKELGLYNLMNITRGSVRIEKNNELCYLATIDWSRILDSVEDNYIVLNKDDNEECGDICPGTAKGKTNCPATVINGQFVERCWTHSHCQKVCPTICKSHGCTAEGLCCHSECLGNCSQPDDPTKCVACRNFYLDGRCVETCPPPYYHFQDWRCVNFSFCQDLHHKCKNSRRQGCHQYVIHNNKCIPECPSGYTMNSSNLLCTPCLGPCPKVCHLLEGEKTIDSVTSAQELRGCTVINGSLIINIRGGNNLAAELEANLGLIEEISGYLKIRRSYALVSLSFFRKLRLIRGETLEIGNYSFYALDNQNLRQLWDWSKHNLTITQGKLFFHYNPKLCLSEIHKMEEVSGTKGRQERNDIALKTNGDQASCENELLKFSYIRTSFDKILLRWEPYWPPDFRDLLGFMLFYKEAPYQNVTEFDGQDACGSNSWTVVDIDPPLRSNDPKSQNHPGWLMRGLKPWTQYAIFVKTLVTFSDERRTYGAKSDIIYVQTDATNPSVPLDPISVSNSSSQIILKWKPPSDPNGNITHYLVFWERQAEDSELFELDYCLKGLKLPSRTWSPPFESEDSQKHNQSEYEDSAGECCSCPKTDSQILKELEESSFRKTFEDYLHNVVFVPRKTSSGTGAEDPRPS
Insulin receptor, sequence (P06213 763-1382 limits assumed): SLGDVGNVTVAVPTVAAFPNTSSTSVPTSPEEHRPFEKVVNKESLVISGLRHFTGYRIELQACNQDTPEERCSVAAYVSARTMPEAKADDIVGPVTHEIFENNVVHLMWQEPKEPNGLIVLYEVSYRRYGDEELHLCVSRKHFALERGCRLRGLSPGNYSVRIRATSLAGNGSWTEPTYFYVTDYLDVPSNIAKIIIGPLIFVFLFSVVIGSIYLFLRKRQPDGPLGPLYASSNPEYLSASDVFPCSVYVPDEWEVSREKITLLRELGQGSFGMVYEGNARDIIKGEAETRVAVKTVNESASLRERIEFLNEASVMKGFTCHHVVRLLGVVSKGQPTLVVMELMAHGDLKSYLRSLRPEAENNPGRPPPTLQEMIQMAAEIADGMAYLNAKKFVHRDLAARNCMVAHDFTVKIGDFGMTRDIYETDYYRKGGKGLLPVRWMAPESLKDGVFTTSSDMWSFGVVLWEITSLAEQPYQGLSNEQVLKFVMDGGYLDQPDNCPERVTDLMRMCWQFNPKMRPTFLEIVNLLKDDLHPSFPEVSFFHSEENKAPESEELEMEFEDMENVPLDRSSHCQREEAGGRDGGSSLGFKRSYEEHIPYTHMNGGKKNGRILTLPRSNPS

Row | EC50 [nM] | Compound
1 | 300 | Cn1cc(C2C(=O)C(=O)C(c3ccccc3)C(=O)C2=O)c2ccccc21 (configuration not stated) [2,5-Dihydroxy-3-(1-methyl-1H-indol-3-yl)-6-phenyl-[1,4]benzoquinone]
2 | 300 | O=C1C(=O)C(c2c[nH]c3ccccc23)C(=O)C(=O)C1c1ccccc1 (configuration not stated) [2,5-Dihydroxy-3-(1H-indol-3-yl)-6-phenyl-[1,4]benzoquinone]
